Source: PubChem BioAssay (Johns Hopkins Ion Channel Center)
The list is not random: actives were taken first. Their share in the collection is about 4.1%.
MrgX1 antag – human MrgX1 receptor antagonism, primary screen; MRGX1-HEK293 calcium flux, Fluo-4, BAM8-22 antagonism; active compounds read low; 1.3% of 310,000 active; Q96LB2; B-score at 10 µM; AID 588676;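 active means calcium-response B-score plate-corrected more than 3 library SD below zero, starting fluorescence within 5 deviations, no agonist response on first addition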;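 further: peak minus trough fluorescence over baseline after final BAM8-22 challenge near maximal dose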
RGS4 inh – inhibitors of human RGS4; P49798; HEK293 M3R/RGS4 inducible, Fluo-4 calcium flux; active compounds read high; triggered by carbachol at its EC20; B-score at 10 µM; 0.45% of 310,000 active; AID 463165;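 active means B-score, a plate-corrected calcium signal, over three deviations above library mean, with baseline fluorescence within five deviations of library mean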;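 further: RGS4 expression induced by doxycycline in cells with stable M3 receptor; B-score is computed from the integrated fluorescence ratio over baseline after carbachol; higher B-score means a larger calcium signal and so more RGS4 inhibition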
Target sequence (P49798 whole entry, looked up): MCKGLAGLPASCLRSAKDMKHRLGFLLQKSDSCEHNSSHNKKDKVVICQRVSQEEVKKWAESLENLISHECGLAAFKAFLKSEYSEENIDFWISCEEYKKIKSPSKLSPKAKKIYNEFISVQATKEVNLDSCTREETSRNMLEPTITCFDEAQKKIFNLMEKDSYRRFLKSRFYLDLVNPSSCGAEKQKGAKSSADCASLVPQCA
MrgX1 ag – agonists of human MrgX1 receptor | 0.44% of 310,000 active | Q96LB2 | AID 588627 | MrgX1-HEK293 cells, Fluo-4 calcium fluorescence, agonist mode; active compounds read high | B-score at 10 µM;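 active means calcium response B-score plate-corrected fluorescence ratio at least 3 library SD, with starting fluorescence B-score inside 5 SD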
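Material: MrgX1-expressing HEK293 cells; input: 15,000 cells per well; doses: test compound given as first of three sequential additions; schedule: overnight plating before 1 h dye loading; technique: Fluo-4 NW calcium-flux fluorescence, kinetic read; evaluation: baseline-normalised fluorescence change ratio, B-scored; control set: plate-wise positive and negative controls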
Kir21 block – Kir2.1 (mouse) channel inhibition; P35561; HEK293-Kir2.1, FluxOR thallium flux fluorescence; active compounds read low; B-score at 10 µM; 0.85% of 310,000 active; AID 1672;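 active means fluorescence ratio B-score at or below minus 3 SD of library scores, with starting-brightness B-score within 2 SD, cut at about -4.2 in these data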;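 further: channel flux triggered by added potassium and thallium sulfate stimulus; B-score of peak minus minimum fluorescence over baseline after thallium stimulus; more negative B-score means stronger Kir2.1 block with less thallium influx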
Target sequence (P35561 whole entry, looked up): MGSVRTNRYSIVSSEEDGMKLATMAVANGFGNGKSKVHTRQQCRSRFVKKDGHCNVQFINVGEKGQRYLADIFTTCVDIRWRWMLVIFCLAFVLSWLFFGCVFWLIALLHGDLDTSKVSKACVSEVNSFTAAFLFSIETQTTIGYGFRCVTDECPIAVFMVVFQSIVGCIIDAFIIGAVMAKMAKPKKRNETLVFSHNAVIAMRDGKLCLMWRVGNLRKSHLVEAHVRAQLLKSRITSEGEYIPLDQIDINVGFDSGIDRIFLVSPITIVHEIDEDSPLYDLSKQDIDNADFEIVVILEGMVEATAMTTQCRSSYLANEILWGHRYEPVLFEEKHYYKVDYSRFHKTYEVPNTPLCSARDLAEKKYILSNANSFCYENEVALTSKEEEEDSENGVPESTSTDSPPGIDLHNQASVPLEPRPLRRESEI
MrgX1 allo act – human MrgX1 positive allosteric modulation, primary screen. MrgX1-HEK293, Fluo-4 calcium flux, FDSS; active compounds read high. B-score at 10 µM. 0.63% of 310,000 active. AID 588675;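 active means plate-corrected calcium response at least 3 library SD above typical, normal starting fluorescence, not activating the receptor alone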;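 further: compound read alongside a low EC10 to EC30 dose of BAM8-22 agonist; peak minus trough fluorescence over baseline measured at the second addition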
RGS4 pot – potentiators or activators of RGS4; HEK293 M3R/inducible RGS4, carbachol calcium flux Fluo4; active compounds read low; B-score at 10 µM; 0.92% of 310,000 active; AID 463111;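 active means B-score of the integrated calcium signal more than 4 SD below the library mean, with starting fluorescence not abnormally high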;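 further: negative B-score means reduced calcium response which marks RGS4 activation or potentiation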
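Assay system: HEK293 FlpIn-TREx cells, stable M3R, doxycycline-inducible RGS4 / Probe or stimulus: carbachol, ECmax concentration / Times: overnight RGS4 induction, 30 min dye load 37 °C, 20 min compound RT / Signal: kinetic calcium fluorescence imaging with Fluo4-AM dye, 2 µM / Measure: Agonist-evoked peak-minus-minimum fluorescence over baseline, integrated ratio, B score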
MrgX1 ant reconf – human MrgX1 receptor antagonism, re-confirmation screen | shares compounds with MrgX1 antag | MrgX1-HEK293, BAM8-22 calcium flux, Fluo-4; active compounds read low | remaining BAM8-22 calcium response % of control (active compounds read low), % at 10 µM | 19% of 2,300 active | AID 602420;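 active means remaining agonist calcium response no higher than 100% minus 3 SD of agonist-only control wells, with starting fluorescence near control levels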;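 further: agonist BAM8-22 given at a near maximal EC90 to ECmax level; peak minus minimum fluorescence divided by baseline after agonist addition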
HEK293 Ca flux – MrgX1 antagonist counter-screen hit in parental HEK293 cells; fluorescence ratio F(max-min)/F0 at 10 µM; shares compounds with MrgX1 antag; AID 624111; 2% of 4,000 active; Fluo-4 calcium fluorescence, FDSS;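 active means duplicate-averaged calcium fluorescence ratio at least three times the standard deviation of buffer wells, a nonspecific response in parental cells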
HEK293 Ca counter – MrgX1 allosteric activator counter-screen hit in parental HEK293 cells. fluorescence ratio F(max-min)/F0 at 10 µM. shares compounds with MrgX1 antag. 0.4% of 4,000 active. parental HEK293 calcium flux, Fluo-4 fluorescence ratio; active compounds read high. AID 624114;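 active means calcium fluorescence ratio, averaged over duplicates, at least 3 SD of the buffer-well ratio, meaning a nonspecific response in receptor-free cells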;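 further: untransfected parental HEK293 lacking MrgX1 used as counterscreen for MrgX1 allosteric activators; fluorescence change taken during the second addition on a kinetic imager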
HEK293 Ca cntr2 – activity in parental HEK293 cells lacking MrgX1 receptor; fluorescence ratio F(max-min)/F0 at 10 µM; shares compounds with MrgX1 antag; 8.7% of 4,000 active; Fluo-4 calcium fluorescence (FDSS); active compounds read high;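 active means calcium fluorescence ratio at least three times the spread of buffer wells, meaning a non-specific response in parental cells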
Starred values were filed as active, the others as inactive; i = inactive; · = not tested or not shown.

SMILES | MrgX1 antag | RGS4 inh | MrgX1 ag | Kir21 block | MrgX1 allo act | RGS4 pot | MrgX1 ant reconf | HEK293 Ca flux | HEK293 Ca counter | HEK293 Ca cntr2
O=C1CSCC(=O)N1Cc1ccc(Cl)cc1Cl | i | i | i | -0.15 | i | i | · | · | · | ·
COc1ccc(C(=O)CCN2CCN(c3ccc(OC)cc3)CC2)cc1 | i | i | i | 1.7 | i | i | · | · | · | ·
CCN(CC(=O)Nc1ccc2c(c1)OCCO2)c1nc(-c2cccnc2)nc2ccccc12 | -11* | i | i | -0.67 | i | i | i | i | i | i
COc1ccc(N2CCN(C(=O)Cn3nnc(-c4ccc(OC)c(OC)c4)n3)CC2)cc1 | i | i | i | 0.62 | i | i | · | · | · | ·
Cc1ccc(NC(=O)Cn2nnc(C(=O)NCc3cccs3)c2N)cc1 | i | i | i | -9.1e-16 | i | i | · | · | · | ·
CC(O)CNCCCOc1cccc(C(F)(F)F)c1 (centres undefined) | i | i | i | -0.86 | i | i | · | · | · | ·
COc1ccc(CC(=O)Nc2nc(-c3cc(OC)ccc3OC)cs2)cc1 | i | i | i | -0.29 | i | i | · | · | · | ·
CCN(CC)S(=O)(=O)c1cccc(-c2nnc(SCCOc3ccccc3C)o2)c1 | i | i | i | 0.69 | i | i | · | · | · | ·
CC(C)C(NS(=O)(=O)c1cccs1)C(=O)NCc1ccc2c(c1)OCO2 (centres undefined) | -4.6* | i | i | 1.1 | i | i | i | i | i | i
Cc1ccc(/C=C/C(=O)c2ccccc2)cc1 | i | i | i | 0.07 | i | i | · | · | · | ·
c1ccc2[nH]c(CN3CCN(c4ncnc5c4oc4ccccc45)CC3)nc2c1 | -6.4* | · | i | · | i | · | i | i | i | i
N#CC1=C(N)Oc2n[nH]c(-c3ccc(F)cc3)c2C1c1ccncc1 (centres undefined) | i | i | i | 0.25 | i | i | · | · | · | ·
Cc1c(N=C2N=C(NC(=O)NC(C)(C)C)c3ccccc32)c(=O)n(-c2ccccc2)n1C | i | i | i | 2.1 | i | i | · | · | · | ·
Cc1ccc(-c2nnc(SCC(=O)CC(=O)Nc3ccccc3)n2C)cc1 | i | i | i | 0.09 | i | i | · | · | · | ·
CCn1c(SCC(O)c2ccccc2)nnc1-c1ccccc1 (centres undefined) | i | i | i | 0.28 | i | i | · | · | · | ·
COc1ccccc1Nc1nc2ccccc2n1C | -4.8* | i | i | -0.28 | i | i | i | i | i | i
CSCCC(NC(=O)C1CCC(C)CC1)C(=O)OCC(=O)c1ccc(Cl)cc1 (centres undefined) | i | i | i | 1.1 | i | i | · | · | · | ·
CCc1nc(N2CCOCC2)c(C#N)c2c1CCCC2 | i | i | i | -1.5 | i | i | · | · | · | ·
CN1CCN(S(=O)(=O)c2ccc(NC(=O)Cc3cccs3)cc2)CC1 | -4.7* | i | i | -0.91 | i | i | i | i | i | 51*
COc1ccc2c(c1)OC[C@H]1[C@H]2N2C(=O)c3cc(Br)ccc3NC(=O)[C@@]2(C)[C@H]1c1ccccc1 | -7.6* | · | i | · | i | · | 79%* | i | i | i
CCn1c(C)nc2cc(C(=O)NNC(=O)Nc3ccc(Cl)cc3)ccc21 | i | i | i | -0.76 | i | i | · | · | · | ·
O=C(NC1CCS(=O)(=O)C1)C12CC3CC(CC(C3)C1)C2 (centres undefined) | -9.4* | i | i | 0.97 | i | i | i | i | i | i
O=C(COc1ccc(Cl)cc1Cl)NN1C(=O)C2C3C=CC(C3)C2C1=O (centres undefined) | i | i | i | -0.03 | i | i | · | · | · | ·
Cc1cc(NCCO)c2ccccc2n1 | -4.6* | i | i | -0.17 | i | i | i | i | i | i
Cc1ccc2cc(CN(Cc3cccs3)Cc3nnnn3CC3CCCO3)c(=O)[nH]c2c1 (centres undefined) | -4.8* | i | i | -0.63 | i | i | i | i | i | i
SMILES | MrgX1 antag | RGS4 inh | MrgX1 ag | Kir21 block | MrgX1 allo act | RGS4 pot | MrgX1 ant reconf | HEK293 Ca flux | HEK293 Ca counter | HEK293 Ca cntr2
CCCc1cc(=O)n2[nH]c(NCc3cccs3)nc2n1 | -11* | i | i | -1 | i | i | i | i | i | i
COc1cc(-c2[nH]nc3c2C(c2ccoc2)C(C#N)=C(N)O3)cc(OC)c1OC (centres undefined) | i | · | i | · | i | · | · | · | · | ·
CCOc1cc2[nH]c(=O)n(CCCC(=O)NCc3ccco3)c(=O)c2cc1OCC | i | i | i | -0.82 | i | i | · | · | · | ·
CC(=O)c1cccc(S(=O)(=O)N(C)C2CCN(C)CC2)c1 | i | i | i | -0.34 | i | i | · | · | · | ·
CCOc1ccc(C2C(C#N)=C(N)SC(N)=C2C#N)c(OCC)c1 | i | i | i | -1.1 | i | i | · | · | · | ·
Cc1ccc2c(c1)N(C(=O)CCC(=O)NCCCN1CCN(C)CC1)CCO2 | -8.7* | i | i | 2.6 | i | i | i | i | i | i
COc1cc2ccccc2cc1C(=O)Nc1nccs1 | -4.6* | i | i | -0.26 | i | i | i | i | i | i
CC1CCC(C(C)C)C(OC(=O)Cn2c(-c3ccc(Cl)cc3)[n+](C)c3ccccc32)C1 (centres undefined) | -9.9* | i | i | -15* | i | -8.6* | 45%* | i | i | i
O=C1CCN(S(=O)(=O)c2ccc(Cl)cc2)CCN1 | -4.6* | i | i | -1.6 | i | i | 84%* | i | i | i
O=C1C2CCCN2C(c2ccc(Br)cc2)N1c1ccc(F)cc1 (centres undefined) | -5.7* | i | i | -0.63 | i | i | i | i | i | i
CCCCc1n[nH]c(=S)n1Cc1ccc(Cl)cc1 | -5.7* | i | i | -0.89 | i | i | i | i | i | i
O=C1CC(NCc2ccncc2)C(=O)N1c1ccccc1 (centres undefined) | i | i | i | 0.39 | i | i | · | · | · | ·
CC1(C)C2CCC13CS(=O)(=O)N[C@@H]3C2 (some centres undefined) | -9.4* | i | i | -0.06 | i | i | i | i | i | i
O=S(=O)(NCCNc1nccc(C(F)(F)F)n1)c1ccccc1 | i | i | i | -0.14 | i | i | · | · | · | ·
CC(C)(C)c1ccc(C(=O)N2CCC(C(=O)NCc3ccncc3)CC2)cc1 | -5.2* | i | i | 0.13 | i | i | i | i | i | i
